ChEMBL document CHEMBL1926614, “Substituted thiazoles V. synthesis and antitumor activity of novel thiazolo[2,3-b]quinazoline and pyrido[4,3-d]thiazolo[3,2-a]pyrimidine analogues” (2012)

Key:
Assay type in all cases: functional
[1] = test system: SNB-19; assay: Growth inhibition of human SNB19 cells at 10 uM after 48 hrs by coulter counting; settings: SNB-19, 48 h, read-out: GI
How it was run: (§1)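 Single-dose primary screen across the full NCI 60-cell-line panel. Stocks were made in DMSO and diluted in PBS to a final DMSO below 1%. Cultures at 6 × 10⁴ cells/ml were run in duplicate wells alongside PBS/DMSO vehicle controls at 37 °C in humidified 5% CO₂. Data were expressed as percent growth of treated cells.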

[2] = test system: ACHN; assay: Growth inhibition of human ACHN cells at 10 uM after 48 hrs by coulter counting; settings: read-out: GI; how it was run: as §1
[3] = test system: NCI-H226; assay: Growth inhibition of human NCI-H226 cells at 10 uM after 48 hrs by coulter counting; settings: NCI-H226, 48 h, read-out: GI; how it was run: as §1
[4] = test system: SN12C; assay: Growth inhibition of human SN12C cells at 10 uM after 48 hrs by coulter counting; settings: read-out: GI; how it was run: as §1
[5] = Growth inhibition of human NCI-322M cells at 10 uM after 48 hrs by coulter counting; settings: read-out: GI; how it was run: as §1
[6] = test system: LOX IMVI; assay: Growth inhibition of human LOXIMVI cells at 10 uM after 48 hrs by coulter counting; settings: read-out: GI; how it was run: as §1
[7] = test system: HCT-116; assay: Growth inhibition of human HCT116 cells at 10 uM after 48 hrs by coulter counting; settings: HCT-116, 48 h, read-out: GI; how it was run: as §1
[8] = test system: UACC-257; assay: Growth inhibition of human UACC257 cells at 10 uM after 48 hrs by coulter counting; settings: UACC-257, 48 h, read-out: GI
How it was run: (§2)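 Single-dose screen in the NCI 60 human tumor cell line panel (nine subpanels). Compounds dissolved in DMSO and diluted in phosphate buffered saline, keeping final DMSO below 1%. Added in duplicate wells to cells at 6 × 10⁴ cells/ml. Controls held PBS and DMSO at matching dilutions. Incubated at 37 °C, humidified, 5% CO₂. Reported as percent growth of treated cells.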

[9] = test system: SNB-75; assay: Growth inhibition of human SNB75 cells at 10 uM after 48 hrs by coulter counting; settings: SNB-75, 48 h, read-out: GI; how it was run: as §1
[10] = test system: M14; assay: Growth inhibition of human M14 cells at 10 uM after 48 hrs by coulter counting; settings: M14, 48 h, read-out: GI; how it was run: as §1
[11] = test system: RPMI-8226; assay: Growth inhibition of human RPMI8226 cells at 10 uM after 48 hrs by coulter counting; settings: RPMI-8226, 48 h, read-out: GI; how it was run: as §1
[12] = test system: SK-MEL-5; assay: Growth inhibition of human SK-MEL-5 cells at 10 uM after 48 hrs by coulter counting; settings: SK-MEL-5, 48 h, read-out: GI; how it was run: as §1
[13] = test system: CAKI-1; assay: Growth inhibition of human Caki1 cells at 10 uM after 48 hrs by coulter counting; settings: CAKI-1, 48 h, read-out: GI; how it was run: as §1
[14] = test system: MOLT-4; assay: Growth inhibition of human MOLT4 cells at 10 uM after 48 hrs by coulter counting; settings: MOLT-4, 48 h, read-out: GI; how it was run: as §1
[15] = test system: A498; assay: Growth inhibition of human A498 cells at 10 uM after 48 hrs by coulter counting; settings: A498, 48 h, read-out: GI; how it was run: as §1
[16] = test system: HOP-62; assay: Growth inhibition of human HOP62 cells at 10 uM after 48 hrs by coulter counting; settings: HOP-62, 48 h, read-out: GI; how it was run: as §1
[17] = test system: EKVX; assay: Growth inhibition of human EKVX cells at 10 uM after 48 hrs by coulter counting; settings: read-out: GI; how it was run: as §1
[18] = test system: UACC-62; assay: Growth inhibition of human UACC62 cells at 10 uM after 48 hrs by coulter counting; settings: UACC-62, 48 h, read-out: GI; how it was run: as §2
[19] = test system: U-251; assay: Growth inhibition of human U251 cells at 10 uM after 48 hrs by coulter counting; settings: U-251, 48 h, read-out: GI; how it was run: as §2
[20] = test system: DU-145; assay: Growth inhibition of human DU145 cells at 10 uM after 48 hrs by coulter counting; settings: DU-145, 48 h, read-out: GI; how it was run: as §1
[21] = test system: BT-549; assay: Growth inhibition of human BT549 cells at 10 uM after 48 hrs by coulter counting; settings: BT-549, 48 h, read-out: GI; how it was run: as §1
[22] = test system: SK-MEL-2; assay: Growth inhibition of human SK-MEL-2 cells at 10 uM after 48 hrs by coulter counting; settings: SK-MEL-2, 48 h, read-out: GI; how it was run: as §1
[23] = test system: OVCAR-8; assay: Growth inhibition of human OVCAR8 cells at 10 uM after 48 hrs by coulter counting; settings: OVCAR-8, 48 h, read-out: GI; how it was run: as §1
[24] = test system: HCT-15; assay: Growth inhibition of human HCT15 cells at 10 uM after 48 hrs by coulter counting; settings: HCT-15, 48 h, read-out: GI; how it was run: as §1
[25] = test system: MDA-MB-435; assay: Growth inhibition of human MDA-MB-435 cells at 10 uM after 48 hrs by coulter counting; settings: MDA-MB-435, 48 h, read-out: GI; how it was run: as §1
[26] = test system: SK-MEL-28; assay: Growth inhibition of human SK-MEL-28 cells at 10 uM after 48 hrs by coulter counting; settings: SK-MEL-28, 48 h, read-out: GI; how it was run: as §1
[27] = test system: T47D; assay: Growth inhibition of human T47D cells at 10 uM after 48 hrs by coulter counting; settings: read-out: GI; how it was run: as §2
[28] = test system: TK-10; assay: Growth inhibition of human TK10 cells at 10 uM after 48 hrs by coulter counting; settings: TK-10, 48 h, read-out: GI; how it was run: as §2
[29] = test system: NCI-H23; assay: Growth inhibition of human NCI-H23 cells at 10 uM after 48 hrs by coulter counting; settings: NCI-H23, 48 h, read-out: GI; how it was run: as §1
[30] = test system: NCI-H522; assay: Growth inhibition of human NCI-H522 cells at 10 uM after 48 hrs by coulter counting; settings: NCI-H522, 48 h, read-out: GI; how it was run: as §1
[31] = test system: KM12; assay: Growth inhibition of human KM12 cells at 10 uM after 48 hrs by coulter counting; settings: KM12, 48 h, read-out: GI; how it was run: as §1
[32] = test system: NCI-H460; assay: Growth inhibition of human NCI-H460 cells at 10 uM after 48 hrs by coulter counting; settings: NCI-H460, 48 h, read-out: GI; how it was run: as §1
[33] = test system: MCF7; assay: Growth inhibition of human MCF7 cells at 10 uM after 48 hrs by coulter counting; settings: MCF7, 48 h, read-out: GI; how it was run: as §1
[34] = test system: SF-268; assay: Growth inhibition of human SF268 cells at 10 uM after 48 hrs by coulter counting; settings: SF-268, 48 h, read-out: GI; how it was run: as §1
[35] = test system: HT-29; assay: Growth inhibition of human HT-29 cells at 10 uM after 48 hrs by coulter counting; settings: HT-29, 48 h, read-out: GI; how it was run: as §1
[36] = test system: NCI/ADR-RES; assay: Growth inhibition of human NCI/ADR-RES cells at 10 uM after 48 hrs by coulter counting; settings: read-out: GI; how it was run: as §1
[37] = test system: SF-295; assay: Growth inhibition of human SF295 cells at 10 uM after 48 hrs by coulter counting; settings: SF-295, 48 h, read-out: GI; how it was run: as §1
[38] = test system: UO-31; assay: Growth inhibition of human UO31 cells at 10 uM after 48 hrs by coulter counting; settings: UO-31, 48 h, read-out: GI; how it was run: as §2
[39] = test system: HL-60(TB); assay: Growth inhibition of human HL-60(TB) cells at 10 uM after 48 hrs by coulter counting; settings: HL-60, 48 h, read-out: GI
How it was run: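 Test compound was dissolved in DMSO and diluted in phosphate-buffered saline to a final DMSO level below 1%. Dilutions were plated in duplicate with cell culture at 6 × 10⁴ cells/ml. Vehicle controls held PBS and DMSO at matching dilutions. Incubation was at 37 °C, humidified, under 5% CO₂. Data were reported as percent growth of treated cells.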

[40] = test system: K562; assay: Growth inhibition of human K562 cells at 10 uM after 48 hrs by coulter counting; settings: K562, 48 h, read-out: GI; how it was run: as §1
[41] = test system: CCRF-CEM; assay: Growth inhibition of human CCRF-CEM cells at 10 uM after 48 hrs by coulter counting; settings: read-out: GI; how it was run: as §1
[42] = test system: 786-0; assay: Growth inhibition of human 786-0 cells at 10 uM after 48 hrs by coulter counting; settings: 786-0, 48 h, read-out: GI; how it was run: as §1
[43] = test system: A549; assay: Growth inhibition of human A549 cells at 10 uM after 48 hrs by coulter counting; settings: A549, 48 h, read-out: GI; how it was run: as §1

Compound: CCN1CC2=C(N=C3SC=C(C)N3C2c2cccs2)/C(=C/c2cccs2)C1 (stereo not drawn)
- inhibition of growth at 10 µM [1]: > 10%
- inhibition of growth at 10 µM [2]: > 10%
- inhibition of growth at 10 µM [3]: > 10%
- inhibition of growth at 10 µM [4]: > 10%
- inhibition of growth at 10 µM [5]: > 10%
- inhibition of growth at 10 µM [6]: > 10%
- inhibition of growth at 10 µM [7]: > 10%
- inhibition of growth at 10 µM [8]: > 10%
- inhibition of growth at 10 µM [9]: 13.6%
- inhibition of growth at 10 µM [10]: > 10%
- inhibition of growth at 10 µM [11]: > 10%
- inhibition of growth at 10 µM [12]: > 10%
- inhibition of growth at 10 µM [13]: > 10%
- inhibition of growth at 10 µM [14]: > 10%
- inhibition of growth at 10 µM [15]: > 10%
- inhibition of growth at 10 µM [16]: > 10%
- inhibition of growth at 10 µM [17]: 17.7%
- inhibition of growth at 10 µM [18]: > 10%
- inhibition of growth at 10 µM [19]: > 10%
- inhibition of growth at 10 µM [20]: > 10%
- inhibition of growth at 10 µM [21]: > 10%
- inhibition of growth at 10 µM [22]: > 10%
- inhibition of growth at 10 µM [23]: > 10%
- inhibition of growth at 10 µM [24]: > 10%
- inhibition of growth at 10 µM [25]: > 10%
- inhibition of growth at 10 µM [26]: > 10%
- inhibition of growth at 10 µM [27]: > 10%
- inhibition of growth at 10 µM [28]: > 10%
- inhibition of growth at 10 µM [29]: > 10%
- inhibition of growth at 10 µM [30]: > 10%
- inhibition of growth at 10 µM [31]: > 10%
- inhibition of growth at 10 µM [32]: > 10%
- inhibition of growth at 10 µM [33]: > 10%
- inhibition of growth at 10 µM [34]: > 10%
- inhibition of growth at 10 µM [35]: > 10%
- inhibition of growth at 10 µM [36]: > 10%
- inhibition of growth at 10 µM [37]: > 10%
- inhibition of growth at 10 µM [38]: 21.8%
- inhibition of growth at 10 µM [39]: > 10%
- inhibition of growth at 10 µM [40]: > 10%
- inhibition of growth at 10 µM [41]: > 10%
- inhibition of growth at 10 µM [42]: > 10%
- inhibition of growth at 10 µM [43]: > 10%
